The values below come from ChEMBL document CHEMBL3872225, “Synthesis, binding assays, cytotoxic activity and docking studies of benzimidazole and benzothiophene derivatives with selective affinity for the CB2 cannabinoid receptor” (Eur J Med Chem, 2016).

The nature of data set [1]: Cytotoxicity against human HeLa cells assessed as reduction in cell viability measured after 72 hrs by MTT assay. It is filed as functional, cell-based. The method, boiled down: (§1)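 Cells kept in RPMI 1640 with 5% FBS, penicillin/streptomycin, 37 °C, 5% CO2. Seeded at 10,000 cells/well, then exposed to compounds at 0.001–10 μM in 5% FBS-RPMI for 72 h at 37 °C. MTT added for 4 h, formazan dissolved overnight in 10% SDS/0.1 mM HCl, absorbance read at 570 nm. […] Etoposide as positive control.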
In general terms: Formazan colour is commonly taken as a measure of viable cells.

Data set [2] has as its target T1, Cannabinoid receptor 2 (Homo sapiens, UniProt P34972). The data set is described as follows: Displacement of [3H]CP-55940 from human recombinant CB2 receptor expressed in HEK293 cell membranes incubated for 1.5 hrs. The method, boiled down:
(§2)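 Membranes from HEK-293 cells overexpressing human CB1 or CB2 incubated with increasing compound concentrations and 0.5 nM [3H]CP-55,940 at 30 °C for 1.5 h. […] Selectivity index is Ki CB1/Ki CB2.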
(In general: Loss of bound radioactivity is the signal in a displacement assay; it reports binding, not function.)

Data set [3] has as its target T1, Cannabinoid receptor 2. Nature of the data set: Displacement of [3H]CP-55940 from human recombinant CB2 receptor expressed in HEK293 cell membranes at 1 uM incubated for 1.5 hrs relative to control. The method, boiled down:
(§3)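 Single-point screen on HEK-293 membranes overexpressing human CB1 or CB2. […] Compounds displacing more than 50% at 1 μM went on to full curves.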

The nature of data set [4]: Cytotoxicity against African green monkey Vero cells assessed as reduction in cell viability measured after 72 hrs by MTT assay. Type of data set: toxicity, cell-based. As to conditions: Chlorocebus sabaeus (African green monkey). The method, boiled down: as §1
Data set [5] is described as follows: Cytotoxicity against human H1975-1 cells assessed as reduction in cell viability measured after 72 hrs by MTT assay. Type of data set: functional, cell-based. The procedure, abridged:
as §1

The next data set addresses Cannabinoid receptor 1 (Homo sapiens, UniProt P21554). Nature of the data set: Displacement of [3H]CP-55940 from human recombinant CB1 receptor expressed in HEK293 cell membranes incubated for 1.5 hrs. The method, boiled down: as §2
The species named for the next data set is Homo sapiens. The data set is described as follows: Selectivity index, ratio of Ki for displacement of [3H]CP-55940 from human recombinant CB1 receptor to Ki for displacement of [3H]CP-55940 from human recombinant CB2 receptor. The procedure, abridged: as §2
Data set [6] addresses Cannabinoid receptor 1 (CB1) (Homo sapiens, UniProt P21554). The data set is described as follows: Displacement of [3H]CP-55940 from human recombinant CB1 receptor expressed in HEK293 cell membranes at 1 uM incubated for 1.5 hrs relative to control. As to conditions: probe [3H]CP-55940. The procedure, abridged: as §3
The nature of data set [7]: Cytotoxicity against human HL60 cells assessed as reduction in cell viability measured after 72 hrs by MTT assay. It is filed as functional, cell-based. The note with it: HL-60, 72 h. The procedure, abridged: as §1
Data set [8] is described as follows: Cytotoxicity against resistant human HCT116 cells assessed as reduction in cell viability measured after 72 hrs by MTT assay. Type of data set: functional, cell-based. The note with it: HCT-116, 72 h. The method, boiled down: as §1

Where only a bound is given, the exact number is not on record here.

T1 sequence (P34972 whole entry): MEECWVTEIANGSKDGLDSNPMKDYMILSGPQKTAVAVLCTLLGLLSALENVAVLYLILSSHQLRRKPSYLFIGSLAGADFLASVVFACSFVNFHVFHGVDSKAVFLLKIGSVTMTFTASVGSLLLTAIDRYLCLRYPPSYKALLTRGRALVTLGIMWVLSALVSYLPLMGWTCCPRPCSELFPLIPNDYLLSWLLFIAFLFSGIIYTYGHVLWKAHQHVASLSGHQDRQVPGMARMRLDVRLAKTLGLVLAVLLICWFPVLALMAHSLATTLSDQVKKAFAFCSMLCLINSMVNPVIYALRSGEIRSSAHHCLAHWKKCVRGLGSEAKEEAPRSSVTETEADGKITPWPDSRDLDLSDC
Sequence of Cannabinoid receptor 1 (P21554 whole entry): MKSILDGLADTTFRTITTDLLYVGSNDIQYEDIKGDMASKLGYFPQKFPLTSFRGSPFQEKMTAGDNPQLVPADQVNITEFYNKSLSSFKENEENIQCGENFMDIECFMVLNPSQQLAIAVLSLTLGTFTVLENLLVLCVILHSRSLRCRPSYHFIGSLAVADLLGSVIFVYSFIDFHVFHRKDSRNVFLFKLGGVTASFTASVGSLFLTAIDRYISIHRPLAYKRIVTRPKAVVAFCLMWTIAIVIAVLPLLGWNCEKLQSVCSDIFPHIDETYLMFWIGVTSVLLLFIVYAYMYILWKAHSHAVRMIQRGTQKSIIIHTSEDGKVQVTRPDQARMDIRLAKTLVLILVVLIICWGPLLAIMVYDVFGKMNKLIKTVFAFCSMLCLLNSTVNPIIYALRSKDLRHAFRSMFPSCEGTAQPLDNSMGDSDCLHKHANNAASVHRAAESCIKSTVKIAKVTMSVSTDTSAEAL
Sequence of Cannabinoid receptor 1 (CB1) (P21554 whole entry): as above

For orientation: IC50 means the concentration at which inhibition is half-maximal. For orientation: Ki means the dissociation constant of the complex between target and ligand, obtained from inhibition or displacement. In general, inhibition refers to the share of the control response that was lost under treatment. For the compound `O=C(c1cccc2ccccc12)n1c(C2CCCC2)nc2ccccc21`, the IC50 was over 10 µM in [1]; 2.9 µM at Cannabinoid receptor 2 [2]; over 10 µM in [5]; over 10 µM on Cannabinoid receptor 1; 0.106 µM in data set [7]; over 10 µM in data set [8]. Also, the Ki was 0.7 µM on Cannabinoid receptor 2 [2] and over 10 µM on Cannabinoid receptor 1. Besides, the inhibition at Cannabinoid receptor 2 [3] was over 50%. In addition, in data set [4], the IC50 at 72 h was over 10 µM. For the same compound, the Ratio Ki in the data set listed under Homo sapiens is over 14. Also, the inhibition at 1.5 h, 1 µM in data set [6] was over 50%.

Take `COc1ccc(C(=O)n2c(-c3ccc(OC)cc3)nc3ccccc32)cc1`: the IC50 in data set [1] is over 10 µM; at Cannabinoid receptor 2 [2], 5.9 µM; in data set [5], over 10 µM; on Cannabinoid receptor 1 it was over 10 µM; in [7], 0.175 µM; in data set [8] it was over 10 µM. For the same compound, the Ki was 1.5 µM at Cannabinoid receptor 2 [2] and over 10 µM on Cannabinoid receptor 1. For the same compound, on Cannabinoid receptor 2 [3], the inhibition was over 50%. In addition, in data set [4], the IC50 at 72 h was over 10 µM. The Ratio Ki in the data set filed under Homo sapiens is over 6.7. Besides, the inhibition at 1.5 h, 1 µM in [6] is over 50%.
